Experimental data: paper PMC11904481 (ESMO Open, 2025)

Test system: patients with locally advanced unresectable or metastatic, relapsed and/or refractory nonhematological malignancies
Assay: Phase I safety: adverse events
Type: in vivo, human
How it was run: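 Adverse events were graded by NCI CTCAE v4.03 across three i.v. schedules of the test compound (0.45-11.3 mg/kg; weekly per 28-day cycle, or days 1, 4, 8 ±11, 15 per 21-day cycle). Special-interest events covered retinal dysfunction symptoms and documented retinal disorders. Clustered signs were grouped as 'infusion reaction'. QTc was calculated with the Fridericia correction.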

[1] = schedules 1/2 cohort 1, 0.45 mg/kg
[2] = schedules 1/2 cohort 2, 0.9 mg/kg
[3] = schedules 1/2 cohort 3, 1.8 mg/kg
[4] = schedules 1/2 cohort 4, 3.6 mg/kg
[5] = schedules 1/2 cohort 5, 5.4 mg/kg
[6] = schedules 1/2 cohort 6, 4.8 mg/kg
[7] = schedules 1/2 cohort 7, 5.4 mg/kg
[8] = schedules 1/2 cohort 8, 7.2 mg/kg
[9] = schedules 1/2 cohort 9, 9.6 mg/kg

O=C1Nc2cc3[nH]nc(-c4ccncc4)c3cc2CN1Cc1ccccc1 [KO-947]
Total number of AESI [1]: 0 n | Total number of treatment-related TEAEs [1]: 2 n | Treatment-related TEAE: Blurred vision [1]: 0 n (%) | Treatment-related TEAE: Dermatitis acneiform [1]: 0 n (%) | Treatment-related TEAE: Fatigue [1]: 1 (100) n (%) | Treatment-related TEAE: Headache [1]: 0 n (%) | Treatment-related TEAE: Nausea [1]: 0 n (%) | Treatment-related TEAE: QTc prolongation [1]: 0 n (%) | Treatment-related TEAE: Subretinal fluid [1]: 0 n (%) | Treatment-related TEAE: Vomiting [1]: 0 n (%) | AESI: Blurred vision [2]: 0 n (%) | AESI: Eye disorders [2]: 0 n (%) | AESI: Macular edema [2]: 0 n (%) | AESI: Retinal edema [2]: 0 n (%) | AESI: Subretinal fluid [2]: 0 n (%) | AESI: Vitreous floaters [2]: 0 n (%) | Patients with ≥1 AESI [2]: 0 n (%) | Patients with ≥1 treatment-related TEAE [2]: 0 n (%) | Total number of AESI [2]: 0 n | Total number of treatment-related TEAEs [2]: 0 n | Treatment-related TEAE: Blurred vision [2]: 0 n (%) | Treatment-related TEAE: Dermatitis acneiform [2]: 0 n (%) | Treatment-related TEAE: Fatigue [2]: 0 n (%) | Treatment-related TEAE: Headache [2]: 0 n (%) | Treatment-related TEAE: Nausea [2]: 0 n (%) | Treatment-related TEAE: QTc prolongation [2]: 0 n (%) | Treatment-related TEAE: Subretinal fluid [2]: 0 n (%) | Treatment-related TEAE: Vomiting [2]: 0 n (%) | AESI: Blurred vision [3]: 0 n (%) | AESI: Eye disorders [3]: 0 n (%) | AESI: Macular edema [3]: 0 n (%) | AESI: Retinal edema [3]: 0 n (%) | AESI: Subretinal fluid [3]: 0 n (%) | AESI: Vitreous floaters [3]: 0 n (%) | Patients with ≥1 AESI [3]: 0 n (%) | Patients with ≥1 treatment-related TEAE [3]: 1 (100) n (%) | Total number of AESI [3]: 0 n | Total number of treatment-related TEAEs [3]: 1 n | Treatment-related TEAE: Blurred vision [3]: 0 n (%) | Treatment-related TEAE: Dermatitis acneiform [3]: 0 n (%) | Treatment-related TEAE: Fatigue [3]: 0 n (%) | Treatment-related TEAE: Headache [3]: 0 n (%) | Treatment-related TEAE: Nausea [3]: 0 n (%) | Treatment-related TEAE: QTc prolongation [3]: 0 n (%) | Treatment-related TEAE: Subretinal fluid [3]: 0 n (%) | Treatment-related TEAE: Vomiting [3]: 0 n (%) | AESI: Blurred vision [4]: 0 n (%) | AESI: Eye disorders [4]: 0 n (%) | AESI: Macular edema [4]: 0 n (%) | AESI: Retinal edema [4]: 0 n (%) | AESI: Subretinal fluid [4]: 0 n (%) | AESI: Vitreous floaters [4]: 0 n (%) | Patients with ≥1 AESI [4]: 0 n (%) | Patients with ≥1 treatment-related TEAE [4]: 2 (67) n (%) | Total number of AESI [4]: 0 n | Total number of treatment-related TEAEs [4]: 7 n | Treatment-related TEAE: Blurred vision [4]: 0 n (%) | Treatment-related TEAE: Dermatitis acneiform [4]: 0 n (%) | Treatment-related TEAE: Fatigue [4]: 0 n (%) | Treatment-related TEAE: Headache [4]: 1 (33) n (%) | Treatment-related TEAE: Nausea [4]: 1 (33) n (%) | Treatment-related TEAE: QTc prolongation [4]: 0 n (%) | Treatment-related TEAE: Subretinal fluid [4]: 0 n (%) | Treatment-related TEAE: Vomiting [4]: 1 (33) n (%) | AESI: Blurred vision [5]: 0 n (%) | AESI: Eye disorders [5]: 0 n (%) | AESI: Macular edema [5]: 0 n (%) | AESI: Retinal edema [5]: 0 n (%) | AESI: Subretinal fluid [5]: 0 n (%) | AESI: Vitreous floaters [5]: 0 n (%) | Patients with ≥1 AESI [5]: 0 n (%) | Patients with ≥1 treatment-related TEAE [5]: 7 (100) n (%) | Total number of AESI [5]: 0 n | Total number of treatment-related TEAEs [5]: 60 n | Treatment-related TEAE: Blurred vision [5]: 4 (57) n (%) | Treatment-related TEAE: Dermatitis acneiform [5]: 0 n (%) | Treatment-related TEAE: Fatigue [5]: 1 (14) n (%) | Treatment-related TEAE: Headache [5]: 1 (14) n (%) | Treatment-related TEAE: Nausea [5]: 1 (14) n (%) | Treatment-related TEAE: QTc prolongation [5]: 1 (14) n (%) | Treatment-related TEAE: Subretinal fluid [5]: 3 (43) n (%) | Treatment-related TEAE: Vomiting [5]: 0 n (%) | AESI: Blurred vision [6]: 0 n (%) | AESI: Eye disorders [6]: 1 (25) n (%) | AESI: Macular edema [6]: 0 n (%) | AESI: Retinal edema [6]: 0 n (%) | AESI: Subretinal fluid [6]: 1 (25) n (%) | AESI: Vitreous floaters [6]: 0 n (%) | Patients with ≥1 AESI [6]: 1 (25) n (%) | Patients with ≥1 treatment-related TEAE [6]: 3 (75) n (%) | Total number of AESI [6]: 3 n | Total number of treatment-related TEAEs [6]: 25 n | Treatment-related TEAE: Blurred vision [6]: 1 (25) n (%) | Treatment-related TEAE: Dermatitis acneiform [6]: 1 (25) n (%) | Treatment-related TEAE: Fatigue [6]: 0 n (%) | Treatment-related TEAE: Headache [6]: 1 (25) n (%) | Treatment-related TEAE: Nausea [6]: 1 (25) n (%) | Treatment-related TEAE: QTc prolongation [6]: 0 n (%) | Treatment-related TEAE: Subretinal fluid [6]: 1 (25) n (%) | Treatment-related TEAE: Vomiting [6]: 0 n (%) | AESI: Blurred vision [7]: 2 (67) n (%) | AESI: Eye disorders [7]: 3 (10) n (%) | AESI: Macular edema [7]: 0 n (%) | AESI: Retinal edema [7]: 0 n (%) | AESI: Subretinal fluid [7]: 2 (67) n (%) | AESI: Vitreous floaters [7]: 1 (33) n (%) | Patients with ≥1 AESI [7]: 3 (10) n (%) | Patients with ≥1 treatment-related TEAE [7]: 3 (100) n (%) | Total number of AESI [7]: 5 n | Total number of treatment-related TEAEs [7]: 18 n | Treatment-related TEAE: Blurred vision [7]: 2 (67) n (%) | Treatment-related TEAE: Dermatitis acneiform [7]: 1 (33) n (%) | Treatment-related TEAE: Fatigue [7]: 1 (33) n (%) | Treatment-related TEAE: Headache [7]: 1 (33) n (%) | Treatment-related TEAE: Nausea [7]: 2 (67) n (%) | Treatment-related TEAE: QTc prolongation [7]: 0 n (%) | Treatment-related TEAE: Subretinal fluid [7]: 2 (67) n (%) | Treatment-related TEAE: Vomiting [7]: 1 (33) n (%) | AESI: Blurred vision [8]: 2 (40) n (%) | AESI: Eye disorders [8]: 5 (10) n (%) | AESI: Macular edema [8]: 0 n (%) | AESI: Retinal edema [8]: 1 (20) n (%) | AESI: Subretinal fluid [8]: 2 (40) n (%) | AESI: Vitreous floaters [8]: 0 n (%) | Patients with ≥1 treatment-related TEAE [8]: 5 (100) n (%) | Total number of AESI [8]: 5 n | Total number of treatment-related TEAEs [8]: 14 n | Treatment-related TEAE: Blurred vision [8]: 2 (40) n (%) | Treatment-related TEAE: Dermatitis acneiform [8]: 2 (40) n (%) | Treatment-related TEAE: Fatigue [8]: 0 n (%) | Treatment-related TEAE: Headache [8]: 0 n (%) | Treatment-related TEAE: Nausea [8]: 0 n (%) | Treatment-related TEAE: QTc prolongation [8]: 0 n (%) | Treatment-related TEAE: Subretinal fluid [8]: 2 (40) n (%) | Treatment-related TEAE: Vomiting [8]: 1 (20) n (%) | AESI: Blurred vision [9]: 8 (89) n (%) | AESI: Eye disorders [9]: 8 (89) n (%) | AESI: Macular edema [9]: 1 (11) n (%) | AESI: Retinal edema [9]: 1 (11) n (%) | AESI: Subretinal fluid [9]: 3 (33) n (%) | AESI: Vitreous floaters [9]: 1 (11) n (%) | Patients with ≥1 AESI [9]: 8 (89) n (%) | Patients with ≥1 treatment-related TEAE [9]: 8 (89) n (%) | Total number of AESI [9]: 16 n | Total number of treatment-related TEAEs [9]: 39 n | Treatment-related TEAE: Blurred vision [9]: 8 (89) n (%) | Treatment-related TEAE: Dermatitis acneiform [9]: 1 (11) n (%) | Treatment-related TEAE: Fatigue [9]: 1 (11) n (%) | Treatment-related TEAE: Headache [9]: 0 n (%) | Treatment-related TEAE: Nausea [9]: 1 (11) n (%) | Treatment-related TEAE: QTc prolongation [9]: 4 (44) n (%) | Treatment-related TEAE: Subretinal fluid [9]: 3 (33) n (%) | Treatment-related TEAE: Vomiting [9]: 2 (22) n (%) | AESI: Blurred vision (schedules 1/2 total N = 34): 12 (35) n (%) | AESI: Eye disorders (schedules 1/2 total N = 34): 17 (50) n (%) | AESI: Macular edema (schedules 1/2 total N = 34): 1 (3) n (%) | AESI: Retinal edema (schedules 1/2 total N = 34): 2 (6) n (%) | AESI: Subretinal fluid (schedules 1/2 total N = 34): 8 (24) n (%) | AESI: Vitreous floaters (schedules 1/2 total N = 34): 2 (6) n (%) | Patients with ≥1 AESI (schedules 1/2 total N = 34): 17 (50) n (%) | Patients with ≥1 treatment-related TEAE (schedules 1/2 total N = 34): 30 (88) n (%) | Total number of AESI (schedules 1/2 total N = 34): 29 n | Total number of treatment-related TEAEs (schedules 1/2 total N = 34): 166 n | Treatment-related TEAE: Blurred vision (schedules 1/2 total N = 34): 17 (50) n (%) | Treatment-related TEAE: Dermatitis acneiform (schedules 1/2 total N = 34): 5 (15) n (%) | Treatment-related TEAE: Fatigue (schedules 1/2 total N = 34): 4 (12) n (%) | Treatment-related TEAE: Headache (schedules 1/2 total N = 34): 4 (12) n (%) | Treatment-related TEAE: Nausea (schedules 1/2 total N = 34): 6 (18) n (%) | Treatment-related TEAE: QTc prolongation (schedules 1/2 total N = 34): 5 (15) n (%) | Treatment-related TEAE: Subretinal fluid (schedules 1/2 total N = 34): 11 (32) n (%) | Treatment-related TEAE: Vomiting (schedules 1/2 total N = 34): 5 (15) n (%) | grade ≥3 TEAE: QTc prolongation on ECG (schedules 1 and 2): 9% | grade ≥3 TEAE: hypokalemia (schedules 1 and 2): 6% | grade ≥3 TEAE: increased blood alkaline phosphatase (schedules 1 and 2): 6% | grade ≥3 TEAE: increased gamma-glutamyl transferase (schedules 1 and 2): 15% | grade ≥3 TEAE: lymphopenia (schedules 1 and 2): 6% | grade ≥3 TEAE: rash (schedules 1 and 2): 6% | patients discontinued owing to AEs (schedules 1 and 2): 3% | patients with at least one AESI (schedules 1 and 2): 50% | patients with grade ≥3 TEAEs (schedules 1 and 2): 50% | treatment-related QTc prolongation (schedules 1 and 2): 15% | treatment-related blurred vision (schedules 1 and 2): 50% | treatment-related dermatitis acneiform (schedules 1 and 2): 15% | treatment-related fatigue (schedules 1 and 2): 12% | treatment-related headache (schedules 1 and 2): 12% | treatment-related nausea (schedules 1 and 2): 18% | treatment-related subretinal fluid (schedules 1 and 2): 32% | treatment-related vomiting (schedules 1 and 2): 15%
